What all share (type): functional
Assay [1] relates to Staphylococcus aureus. The assay can be described thus: Antibacterial activity against Staphylococcus aureus ATCC 29213 assessed as inhibition of visible bacterial growth incubated for 24 hrs at 37 degC by broth microdilution method. The following applies: ATCC 29213, 24 h. Summed up:
(§1)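 MICs were determined by broth microdilution against S. aureus strains maintained on Mueller Hinton agar (24 h, 37 °C). Final compound concentrations ranged from 0.39 to 100 μg/mL. Inoculum was 10^5 CFU/mL final per well, incubated 24 h at 37 °C. MIC was the lowest concentration preventing visible growth. Wells were run in triplicate and the experiment was repeated three times.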

In assay [2] the test system is Staphylococcus aureus. The assay can be described thus: Antibacterial activity against Staphylococcus aureus isolated from tibial osteomyelitis patient assessed as inhibition of visible bacterial growth incubated for 24 hrs at 37 degC by broth microdilution method. The method, boiled down: as §1
In assay [3] the test system is Helicobacter pylori. The assay can be described thus: Bactericidal activity against Helicobacter pylori J99 assessed as compound concentration causing reduction in viable colony-forming units pre-incubated for 2 hrs followed by incubation at 37 degC under microaerophilic conditions for 72 hrs. The method, boiled down:
(§2)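 H. pylori J99 came from 24 h cultures on Skirrow's medium (microaerobic, 37 °C) and was resuspended in brain heart infusion. Compound at 100 μg/mL final was mixed with 10^6 CFU/mL bacteria and held 2 h at 37 °C. Controls were BHI alone and amoxicillin at 10 μg/mL. Samples were serially 10-fold diluted in warm PBS and plated in triplicate on Skirrow's (72 h, 37 °C, microaerophilic). Kill was log10 CFU/mL (0 h) minus log10 CFU/mL (2 h).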

The subject of assay [4] is Staphylococcus aureus. The assay can be described thus: Antibacterial activity against Staphylococcus aureus isolated from tibial leg ulcer patient assessed as inhibition of visible bacterial growth incubated for 24 hrs at 37 degC by broth microdilution method. Summed up:
as §1

For assay [5], the system named is Helicobacter pylori. The assay can be described thus: Bactericidal activity against Helicobacter pylori J99 assessed as reduction in viable colony-forming units pre-incubated for 2 hrs followed by incubation at 37 degC under microaerophilic conditions for 72 hrs. Summed up: as §2
The test system of assay [6] is Helicobacter pylori. The assay can be described thus: Bactericidal activity against Helicobacter pylori J99 assessed as reduction in viable colony-forming units pre-incubated for 2 hrs followed by incubation at 37 degC under microaerophilic conditions for 72 hrs relative to initial inoculum. Summed up: as §2

Converted amounts (≈) assume the structure as drawn. A value given as a limit tells only on which side of the number the result lay.

On to `COc1cc(O)c2c(O)c3c(c(-c4c(OC)cc5c(c4O)C(=O)c4c(O)cc(C)cc4C5=O)c2c1)CC(C)OC3=O` (stereo unspecified), for which the minimal inhibitory concentration (MIC) in the assay with Staphylococcus aureus [1], in the assay with Staphylococcus aureus [2] and with Staphylococcus aureus [4] was 89.9 µM (≈ 50 µg/mL) in each case. Also, the Activity in the assay with Helicobacter pylori [3] was determined as 179.8 µM. The log10CFU/ml in the assay with Helicobacter pylori [5] is listed as 0.42.
As for `COc1cc(O)c2c(O)c3c(c(-c4c(OC)cc5c(c4O)C(=O)c4c(O)cc(C)c(OC)c4C5=O)c2c1)CC(C)OC3=O` (stereo unspecified), the MIC in the assay on Staphylococcus aureus [1] was determined as 10.7 µM (≈ 6.28 µg/mL); with Staphylococcus aureus [2], 10.7 µM (≈ 6.28 µg/mL); in the assay on Staphylococcus aureus [4], 2.7 µM (≈ 1.58 µg/mL). Also, the Activity with Helicobacter pylori [3] is 170.6 µM; with Helicobacter pylori [6], greater than 99.9%. The log10CFU/ml with Helicobacter pylori [5] is recorded as 6.
For `CC1(C)S[C@@H]2[C@H](NC(=O)[C@H](N)c3ccc(O)cc3)C(=O)N2[C@H]1C(=O)O` [AMOXICILLIN], the Activity with Helicobacter pylori [3] stood at 274 µM. In addition, the log10CFU/ml in the assay on Helicobacter pylori [5] was 0.51.
Regarding `NC[C@H]1O[C@H](O[C@H]2[C@H](O)[C@@H](O[C@H]3O[C@H](CO)[C@@H](O)[C@H](N)[C@H]3O)[C@H](N)C[C@@H]2N)[C@H](O)[C@@H](O)[C@@H]1O` [KANAMYCIN], the MIC in the assay on Staphylococcus aureus [1], with Staphylococcus aureus [2] and in the assay on Staphylococcus aureus [4] was 8.3 µM (≈ 4.02 µg/mL) throughout.

Source of the values: ChEMBL document CHEMBL3580550, “Antibacterial Polyketide Heterodimers from Pyrenacantha kaurabassana Tubers” (2015).
